From ChEMBL document CHEMBL3797057, “Synthesis and bioevaluation of substituted chalcones, coumaranones and other flavonoids as anti-HIV agents” (Bioorg Med Chem, 2016)
Blank lines part the entries; values can stand above or below the compound they belong to. The source made the active and inactive calls. The calls are words filed in the database; no cut-off is given here.

How the values were obtained:
[1] = test system: Human immunodeficiency virus 1; assay: Antiviral activity against HIV1 infected in human TZM-bl cells assessed as inhibition of viral infection at 10 uM preincubated with cells for 5 mins followed by viral infection measured after 24 hrs by Bright Glo luciferase reporter gene assay relative to control; assay type: functional; settings: for inhibition at 10 µM: Human immunodeficiency virus 1, TZM-bl
Method in brief: (§1)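 TZM-bl cells at 50-60% confluence, in D10 medium, were pre-treated in triplicate with 10 µM compound or DMSO vehicle, for 5 min or 3 h. Virus was then added at 60 TCID50/0.1mL (MOI=0.01). After 24 h the cells were lysed for luciferase, read over 5 s/well. Result is % reduction in relative light units versus the virus+DMSO control.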

[2] = Cytotoxicity against human TZM-bl cells assessed as inhibition of cell viability at 10 uM by CytoTox Glo assay relative to control; assay type: cell-based; settings: for cytotoxicity at 10 µM: TZM-bl cells, read-out: INH; for inhibition (INH): tzm, 10 µM
Method in brief: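 Replicate dishes of treated TZM-bl cells (50-60% confluent, compound at 10 µM in D10, triplicate) assayed with CytoTox Glo for dead and total cell numbers. Result is % difference in live-cell luminescence versus matched DMSO vehicle control.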

[3] = test system: Human immunodeficiency virus 1; assay: Antiviral activity against HIV1 BAL infected in human TZM-bl cells assessed as inhibition of viral infection; assay type: functional, organism-based; settings: for IC50: Human immunodeficiency virus 1, BAL
Method in brief: (§2)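 TZM-bl cells seeded at 6 × 10^4 cells/ml (6000 cells/well), left overnight, then at 50-60% confluence treated in triplicate with compound in D10 or DMSO vehicle. After 5 min, HIV-1 added at 60 TCID50/0.1mL (MOI=0.01). After 24 h at 37°C/5% CO2, cells lysed for Bright Glo luciferase. Inhibition is % reduction in RLU versus virus+DMSO control, with no-virus wells as baseline.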

[4] = Cytotoxicity against human TZM-bl cells assessed as decrease in cell viability at IC50 by CytoTox Glo assay relative to control; assay type: cell-based
[5] = test system: Human immunodeficiency virus 1; assay: Antiviral activity against HIV1 infected in human TZM-bl cells assessed as inhibition of viral infection at 10 uM preincubated with cells for 3 hrs followed by viral infection measured after 24 hrs by Bright Glo luciferase reporter gene assay relative to control; assay type: functional; settings: Human immunodeficiency virus 1, TZM-bl; method in brief: as §1
[6] = test system: Human immunodeficiency virus 1; assay: Antiviral activity against HIV1 BAL infected in human PM1 cells assessed as inhibition of viral propagation at 10 uM preincubated with cells for 10 mins followed by viral infection measured after 2 hrs by p24 ELISA relative to control; assay type: functional; settings: for inhibition at 10 µM: Human immunodeficiency virus 1, BAL
Method in brief: (§3)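 PM1 cells (1.5 × 10^5/0.1 mL) in R20 (RPMI 1640, 20% FBS, 10mM HEPES) given compound or matched DMSO 10 min, then infected with HIV-1 BaL at 150 TCID50/0.1 mL (MOI=0.001) for 2 h. Cells washed, resuspended in fresh R20 with compound or vehicle. Supernatants taken day 3; culture continued to day 5, supernatant assayed for HIV p24 by ELISA.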

[7] = test system: Human immunodeficiency virus 1; assay: Antiviral activity against HIV1 BAL infected in human PM1 cells assessed as inhibition of viral propagation at 5 uM preincubated with cells for 10 mins followed by viral infection measured after 2 hrs by p24 ELISA relative to control; assay type: functional; settings: for inhibition at 5 µM: Human immunodeficiency virus 1, BAL; method in brief: as §3
[8] = Cytotoxicity against human PM1 cells assessed as inhibition of cell viability at 5 uM by trypan blue dye exclusion method relative to control; assay type: cell-based; settings: for inhibition (INH): pm1, 5 µM; for cytotoxicity at 5 µM: PM1 cells, read-out: INH
Method in brief: (§4)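 PM1 cells (1.5 × 10^5/0.1 mL) kept in R20 with compound or matched DMSO vehicle over the 5-day BaL propagation assay (10 min pre-treatment, 2 h infection, wash, re-treatment). Viability monitored by trypan blue dye exclusion.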

[9] = Cytotoxicity against human PM1 cells assessed as cell viability at 10 uM by trypan blue dye exclusion method relative to control; assay type: cell-based; settings: read-out: Activity; method in brief: as §4
[10] = Cytotoxicity against human PM1 cells assessed as inhibition of cell viability at 10 uM by trypan blue dye exclusion method relative to control; assay type: cell-based; settings: read-out: INH; method in brief: as §4
[11] = test system: CHO; assay: Cytotoxicity against CHO cells assessed as decrease in cell proliferation after 48 hrs by MTS assay; assay type: cell-based, Cricetulus griseus
Method in brief: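 CHO cells plated at 10,000 cells/mL, in triplicate, incubated overnight. Compound then added from DMSO stock, final DMSO <1%. After 48 h at 37°C in 5% CO2, MTS reagent was added for 4 h and absorbance read at 490 nm. IC50 taken from the plot of relative A490 versus concentration.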

[12] = test system: Human immunodeficiency virus 1; assay: Antiviral activity against HIV1 92UG029 clinical isolate infected in human TZM-bl cells assessed as inhibition of viral infection; assay type: functional, organism-based; method in brief: as §2
[13] = test system: Human immunodeficiency virus 1; assay: Antiviral activity against HIV1 93UG070 clinical isolate infected in human TZM-bl cells assessed as inhibition of viral infection; assay type: functional, organism-based; method in brief: as §2
[14] = test system: Human immunodeficiency virus 1; assay: Antiviral activity against HIV1 93UG067 clinical isolate infected in human TZM-bl cells assessed as inhibition of viral infection; assay type: functional, organism-based; method in brief: as §2
[15] = Cytotoxicity against human TZM-bl cells assessed as decrease in cell metabolic activity up to 10 uM by MTT reduction assay; assay type: ADME, cell-based
Method in brief: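 Confluent TZM-bl cells exposed to compound up to 10 µM or matched vehicle; cell metabolic activity monitored by MTT reduction assay. Mean ± SEM, n=3.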

IC50 [3]: 4.4 µM
Structure (SMILES): COc1ccccc1-c1cc(=O)c2c(O)cccc2o1
inhibition at 10 µM [1]: 83.8%
cytotoxicity at 10 µM [2]: 44.5%
Activity [4]: 42%

Structure (SMILES): CCOc1ccc(Br)cc1/C=C/C(=O)c1c(O)cccc1OCc1ccccc1
inhibition at 10 µM [1]: 60.2%
inhibition (INH) [2]: Not Active
inhibition at 10 µM [5]: 89.9%
inhibition at 10 µM [6]: 92.3%
inhibition at 5 µM [7]: 72.2%
inhibition (INH) [8]: Not Active
viability at 10 µM [9]: 96.8%

Structure (SMILES): COc1cc(OC)c(/C=C/C(=O)c2ccccc2O)cc1Br
inhibition at 10 µM [1]: 28.6%
cytotoxicity at 10 µM [2]: 1.9%

Structure (SMILES): COc1ccc(Cl)cc1-c1oc2ccccc2c(=O)c1O
cytotoxicity at 10 µM [2]: 23.5%

Structure (SMILES): CCOc1ccc(Br)cc1/C=C/C(=O)c1ccccc1O
cytotoxicity at 10 µM [2]: 51.9%

IC50 [3]: 42.3 µM
Structure (SMILES): COc1ccc(Br)cc1-c1cc(=O)c2c(OCc3ccccc3)cccc2o1
inhibition at 10 µM [1]: 16.4%
cytotoxicity at 10 µM [2]: 6.5%
Activity [4]: Non-toxic

IC50 [3]: 12.6 µM
Structure (SMILES): CCOc1ccc(Cl)cc1-c1oc2ccccc2c(=O)c1O
cytotoxicity at 10 µM [2]: 21.9%
Activity [4]: 20%
inhibition at 10 µM [5]: 54.1%
inhibition [6]: inactive
cytotoxicity at 10 µM [10]: 25.8%

IC50 [3]: 20 µM
Structure (SMILES): COc1ccc(Br)cc1/C=C/C(=O)c1ccc2ccccc2c1O
cytotoxicity at 10 µM [2]: 19.9%
Activity [4]: 90%

Structure (SMILES): COc1ccc(C)cc1-c1oc2ccccc2c(=O)c1O
cytotoxicity at 10 µM [2]: 4.8%

IC50 [3]: 30.4 µM
Structure (SMILES): COc1ccccc1-c1oc2ccccc2c(=O)c1O
inhibition at 10 µM [1]: 21.3%
inhibition (INH) [2]: Not Active
Activity [4]: Non-toxic

Structure (SMILES): CCOc1ccc(Cl)cc1/C=C/C(=O)c1ccccc1O
inhibition at 10 µM [1]: 86.1%
cytotoxicity at 10 µM [2]: 86.4%

Structure (SMILES): CCCCCCCCOc1ccc(Br)cc1/C=C/C(=O)c1c(O)cccc1OCc1ccccc1
inhibition at 10 µM [1]: < 10%
inhibition at 10 µM [5]: 27.9%

Structure (SMILES): COc1ccc(C)cc1/C=C/C(=O)c1ccccc1O
cytotoxicity at 10 µM [2]: 46.9%

Structure (SMILES): COc1ccc(Br)cc1C1CC(=O)c2ccccc2O1 (centres undefined)
inhibition (INH) [2]: Not Active

IC50 [3]: 10.4 µM
Structure (SMILES): CCOc1ccc(Br)cc1-c1oc2ccccc2c(=O)c1O
inhibition at 10 µM [1]: 51.7%
inhibition (INH) [2]: Not Active
Activity [4]: Non-toxic
inhibition at 10 µM [5]: 54.9%
inhibition at 10 µM [6]: 1.3%
inhibition [7]: inactive
cytotoxicity at 10 µM [10]: 23.1%
cytotoxicity at 5 µM [8]: 16.5%

Structure (SMILES): COc1ccc(Br)cc1-c1cc(=O)c2ccccc2o1
cytotoxicity at 10 µM [2]: 23.6%

Structure (SMILES): CCOc1ccc(Cl)cc1/C=C/C(=O)c1c(O)cccc1OCc1ccccc1
inhibition at 10 µM [1]: 64.8%
cytotoxicity at 10 µM [2]: 8.7%
inhibition at 10 µM [5]: 79%
inhibition at 10 µM [6]: 95.8%
inhibition at 5 µM [7]: 65.8%
cytotoxicity at 10 µM [10]: 12.3%
inhibition (INH) [8]: Not Active

Structure (SMILES): COc1ccccc1-c1cc(=O)c2ccccc2o1
cytotoxicity at 10 µM [2]: 39.5%

Structure (SMILES): COc1ccccc1/C=C/C(=O)c1ccccc1O
inhibition [1]: inactive
cytotoxicity at 10 µM [2]: 16.5%

Structure (SMILES): COc1ccc(I)cc1/C=C/C(=O)c1ccccc1O
inhibition at 10 µM [1]: 99.7%
cytotoxicity at 10 µM [2]: 99.6%

IC50 [3]: 30.9 µM
Structure (SMILES): COc1cc(Br)cc(-c2oc3ccccc3c(=O)c2O)c1OC
inhibition at 10 µM [1]: 25.9%
inhibition (INH) [2]: Not Active
Activity [4]: Non-toxic

Structure (SMILES): COc1ccc(Br)cc1/C=C/C(=O)c1ccccc1O
cytotoxicity at 10 µM [2]: 62.6%

Structure (SMILES): CCOc1ccc(Cl)cc1/C=C1\Oc2cccc(OCc3ccccc3)c2C1=O
inhibition at 10 µM [1]: 15.7%
inhibition (INH) [2]: Not Active

Structure (SMILES): COc1ccc(Br)cc1/C=C/C(=O)c1c(O)cccc1OC
cytotoxicity at 10 µM [2]: 90.4%

Structure (SMILES): COc1ccccc1/C=C/C(=O)c1c(O)cccc1OCc1ccccc1
IC50 ([11]; cho): ND(toxic)

Structure (SMILES): COc1cc(Br)cc(/C=C/C(=O)c2ccccc2O)c1OC
cytotoxicity at 10 µM [2]: 72.3%

Structure (SMILES): CCOc1ccc(Br)cc1/C=C1\Oc2cccc(OCc3ccccc3)c2C1=O
inhibition at 10 µM [1]: 12.6%
cytotoxicity at 10 µM [2]: 8.4%

IC50 [3]: 4.7 µM
Structure (SMILES): COc1ccc(Br)cc1/C=C/C(=O)c1c(O)cccc1OCc1ccccc1
inhibition at 10 µM [1]: 86.5%
cytotoxicity at 10 µM [2]: 23.4%
inhibition [3]: Dose-dependent effect
Activity [4]: Non-toxic
inhibition [12]: Dose-dependent effect
inhibition [13]: Dose-dependent effect
inhibition [14]: Dose-dependent effect
Activity [15]: Non-toxic
inhibition at 10 µM [5]: 90.5%
inhibition at 10 µM [6]: 99.9%
inhibition at 5 µM [7]: 80%
cytotoxicity at 10 µM [10]: 61.7%
cytotoxicity at 5 µM [8]: 0.6%

Structure (SMILES): COc1cc(OC)c(-c2oc3ccccc3c(=O)c2O)cc1Br
inhibition at 10 µM [1]: 43.6%
inhibition (INH) [2]: Not Active

Structure (SMILES): COc1ccc(Cl)cc1/C=C/C(=O)c1ccccc1O
cytotoxicity at 10 µM [2]: 99.5%

Structure (SMILES): COc1ccc(I)cc1-c1oc2ccccc2c(=O)c1O
cytotoxicity at 10 µM [2]: 15.3%

Structure (SMILES): COc1ccc(Br)cc1-c1cc(=O)c2c(O)cccc2o1
cytotoxicity at 10 µM [2]: 34.8%

Structure (SMILES): COc1ccc(Br)cc1/C=C1\Oc2cccc(OC)c2C1=O
inhibition at 10 µM [1]: 9.2%
cytotoxicity at 10 µM [2]: 0.2%
IC50 ([11]; Cricetulus griseus, CHO, 48 h, read-out: IC50): 17.3 µM

IC50 [3]: 43.7 µM
Structure (SMILES): COc1ccc(Br)cc1-c1oc2ccccc2c(=O)c1O
inhibition at 10 µM [1]: 22.4%
inhibition (INH) [2]: Not Active
Activity [4]: Non-toxic
